PRMT1 inh: blocks human protein arginine methyltransferase 1; recombinant PRMT1, activity-based probe fluorescence polarization; Q99873; inhibition, % at 2.79 µM; 1.3% of 370,000 active;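 active = inhibition above about 21% made by adding two undisclosed values, limit read from the data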
TDP2 inh: TDP2 (human) inhibition, absorbance primary screen | 0.34% of 370,000 active | inhibition, % at 12.8 µM | recombinant TDP2, T5PNP hydrolysis, p-nitrophenol absorbance 415 nm | O95551 | AID 720702;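 active = inhibition above the mean of all tested compounds plus 3 SD, set per campaign, cut at about 25% in these data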
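System: recombinant human TDP2 / Amount: 120 nM TDP2 per well / Also added: 5 mM T5PNP chromogenic substrate / Doses: 12.8 µM single point, 1% DMSO / Incubation: 2 h at 37 °C / Detection: p-Nitrophenol epi absorbance / Evaluation: % inhibition relative to enzyme-containing and enzyme-free wells / Repeats: singlicate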
MBD2 inh: inhibitors of human MBD2 binding to methylated oligonucleotide | 0.31% of 370,000 active | TR-FRET | inhibition, % at 4.4 µM | Q9UBB5 | AID 686964; in the data active = inhibition above about 13%
LEDGF integ inh: blocks HIV-1 LEDGF/p75-dependent DNA integration | TR-FRET IN-LEDGF/p75 DNA integration, Eu/Cy5 | inhibition, % at 3.7 µM | 0.64% of 370,000 active;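 active = inhibition above the screen-wide mean plus 3 SD, cut at about 13% in these data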;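 note: signal is the Cy5 over europium emission ratio at 671 and 618 nm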
SIAE inh: human SIAE inhibition, primary screen; Q9HAT2; SIAE FP-Rh probe binding, fluorescence polarization; inhibition, % at 9.66 µM; 0.69% of 370,000 active;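 active = inhibition above a cutoff: mean of compounds within the control limits plus 3 SD of those, cut at about 17% in these data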
UHRF1 binding: blocks human UHRF1 binding to methylated DNA; inhibition, % at 4.4 µM; 0.75% of 370,000 active; UHRF1 binding to methylated oligo, TR-FRET; in the data active = inhibition above about 21%;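 note: UHRF1 SRA domain binding a hemimethylated CpG hairpin DNA probe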
Target sequence (Q96T88 whole entry, looked up, the tested form may be a part): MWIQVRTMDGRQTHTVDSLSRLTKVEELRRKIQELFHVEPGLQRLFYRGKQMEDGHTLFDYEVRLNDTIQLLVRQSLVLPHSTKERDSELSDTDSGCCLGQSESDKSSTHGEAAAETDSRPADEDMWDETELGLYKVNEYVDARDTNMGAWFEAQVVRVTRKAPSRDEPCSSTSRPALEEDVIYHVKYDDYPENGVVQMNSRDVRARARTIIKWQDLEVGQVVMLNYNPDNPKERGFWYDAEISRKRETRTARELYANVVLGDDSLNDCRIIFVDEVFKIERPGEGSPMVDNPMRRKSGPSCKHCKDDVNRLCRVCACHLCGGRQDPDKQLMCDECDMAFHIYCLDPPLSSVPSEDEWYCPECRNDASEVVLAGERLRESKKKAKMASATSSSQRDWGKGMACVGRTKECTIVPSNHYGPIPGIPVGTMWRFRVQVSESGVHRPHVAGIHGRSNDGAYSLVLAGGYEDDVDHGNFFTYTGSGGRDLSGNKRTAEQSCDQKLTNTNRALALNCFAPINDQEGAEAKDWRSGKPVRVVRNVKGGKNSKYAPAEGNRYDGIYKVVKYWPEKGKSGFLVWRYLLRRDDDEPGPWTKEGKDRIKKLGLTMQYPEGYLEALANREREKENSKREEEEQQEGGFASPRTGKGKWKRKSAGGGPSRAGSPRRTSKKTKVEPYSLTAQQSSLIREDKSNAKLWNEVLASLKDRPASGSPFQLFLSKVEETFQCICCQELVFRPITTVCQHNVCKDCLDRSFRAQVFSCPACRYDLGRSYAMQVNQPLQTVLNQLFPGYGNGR
PRMT1 inh conf: PRMT1 (human) inhibition, FP confirmation | shares compounds with PRMT1 inh | recombinant His-PRMT1, activity-based probe fluorescence polarization | inhibition, % at 2.79 µM | 42% of 3,300 active;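 active = mean inhibition across replicates above the hit cutoff derived for the earlier primary screen, cut at about 22% in these data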
Hits are given with their value; - = inactive; . = no result given. An excerpt weighted towards active compounds, which were near 3.3% of everything screened.

SMILES	PRMT1 inh	TDP2 inh	MBD2 inh	LEDGF integ inh	SIAE inh	UHRF1 binding	PRMT1 inh conf
Cc1ccc(NC(=O)C2CCCN2C(=O)NC2CCCCC2)cc1F (stereo not given)	-	-	-	-	-	-	.
CCN(CC)c1ccc(NS(=O)(=O)c2ccc(-c3ccc(=O)[nH]n3)o2)c(C)c1	42	-	-	15	-	-	-
CCCCc1c(O)nc(SCC(=O)NC(C)(C)C)n(-c2ccccc2C)c1=O	26.8	-	-	-	-	-	-
O=S1(=O)c2c(cccc2N2CCC[C@@H]2CO)O[C@H]2CCN1C2	-	-	-	-	-	-	.
COC(=O)[C@]12C[C@H](CC(=O)NCC34CC5CC(CC(C5)C3)C4)C(=O)N(CCc3ccc(OC)c(OC)c3)C1=C[C@H](COCc1ccccc1)O[C@@H]2C	-	-	-	-	-	-	.
CCN(CC)CCn1c2ccccc2c2n[nH]c(=S)nc21	85.2	-	-	-	-	-	57.6
N#C[C@H](N)[C@H]1O[C@@H](n2ccc(=O)[nH]c2=O)[C@H](O)[C@@H]1O	-	-	-	-	-	-	.
Cc1[nH]n(-c2ccccc2)c(=S)c1C=Nc1ccc([N+](=O)[O-])cc1	87	-	-	-	-	-	96
CCn1ccnc1CN1CCC(CO)(CCOc2ccccc2)CC1	-	-	-	-	-	-	.
c1ccc(Nc2ccc3c4c(cccc24)CC3)cc1	-	-	-	-	-	-	.
Cc1ccc2c(c1)C(CS(=O)(=O)NCCc1ccccc1)NC2 (stereo not given)	-	-	-	-	-	-	.
Cc1ccccc1-c1nc2ccccc2c(=O)n1/N=C/c1ccccc1[N+](=O)[O-]	31	-	-	-	-	-	-
O=C(Nc1cccc(Cl)c1)c1ccc2ncsc2c1	32	-	-	-	-	-	-
Cc1cc(=S)nc(-c2ccccn2)[nH]1	33	-	-	-	-	-	-
CCOC(=O)CNC(=O)c1ccc(C)cc1	-	-	-	-	-	-	.
O=[N+]([O-])c1cc(C=NN2CCN(Cc3ccccc3Cl)CC2)ccc1Cl	-	-	-	-	-	-	.
CCCC1CCC2(CCC(=O)N2CCOC)CC1 (stereo not given)	-	-	-	-	-	-	.
COc1ccccc1NS(=O)(=O)c1cc(NC(=O)C2CCC2)ccc1N1CCCCC1	36.1	-	-	-	-	-	-
CS(=O)(=O)N1CCN(c2ccc(NC(=S)NC(=O)c3cccs3)cc2)CC1	-	-	-	-	-	-	.
CC(C)OCCCNC(=S)Nc1ccc(S(N)(=O)=O)cc1	40.1	-	-	-	-	-	58.5
CN(C)CCCN(C(=O)c1ccc(S(=O)(=O)N2CCc3ccccc32)cc1)c1nc2c(Cl)cccc2s1	33	-	-	-	-	-	-
O=C(O)c1cc(-c2ccco2)nc2ccc(Br)cc12	35	-	-	-	-	-	-
COC[C@@H]1CCCN1c1ccc2c(c1)O[C@H]1CCN(C1)S2(=O)=O	-	-	-	-	-	-	.
CCCC[C@H]1C2CC(OC(=O)Nc3cccc(C#N)c3)C(C2)[C@H]2CCCCN21 (stereo not given in full)	-	-	-	-	-	-	.
COCCCN1C(=O)[C@H](CC(=O)N2CCOCC2)[C@]2(C(=O)OC)CCCCC=C12	-	-	-	-	-	-	.
SMILES	PRMT1 inh	TDP2 inh	MBD2 inh	LEDGF integ inh	SIAE inh	UHRF1 binding	PRMT1 inh conf
CCC(CC)c1nnc(NC(=O)COc2ccc3c(c2)OCO3)s1	42.4	-	-	-	-	-	-
COc1ccc2c(c1)S/C(=C\C(=O)c1ccncc1)N2C	45	-	-	-	-	-	-
Cc1cc2c(s1)c1cnn(Cc3cc(F)c(F)cc3F)c(=O)c1n2C	-	-	-	-	-	-	.
COc1ccc(OC)c2cc3ccccc3cc12	28.9	-	-	-	-	-	69.5
COC(=O)c1cc(=O)nc2sc3cc(OC)ccc3n12	-	-	-	-	-	-	.
Cc1ccccc1-c1ccc(/C=C2/SC(N3CCOCC3)=NC2=O)o1	-	-	-	-	-	-	.
NC(=O)COC(=O)c1cc(-c2ccco2)nc2ccccc12	28	-	-	-	-	-	-
Cc1cc(C)cc(NC(=O)OC2CCC23CCCCC3)c1 (stereo not given)	-	-	-	-	-	-	.
CN1/C(=C/C(=O)c2ccc(Cl)cc2)Sc2cc3c(cc21)OCO3	33	-	-	-	-	-	-
COc1cc(OC)cc(C(=O)NC(=S)NNC(=O)Cc2cccs2)c1	27.8	-	-	-	-	-	-
CCCS(=O)(=O)c1c(S(=O)(=O)CCC)c2c(N)cccn2c1C(=O)c1ccc(F)cc1	25.6	-	-	-	-	-	-
CCOC(=O)c1ccc(NC(=S)N2CCSC2c2ccc(Br)cc2)cc1 (stereo not given)	82	-	-	-	-	-	-
Cc1ccc(-n2c(SCC(=O)Nc3ccc4c(c3)OCCO4)nnc2-c2cccnc2)cc1	-	-	-	-	-	-	.
O=S(=O)(c1ccc(-c2ccon2)s1)N1CCN(CCN2CCOCC2)CC1	-	-	-	-	-	-	.
COC(=O)c1ccc2nc(-c3ccco3)c(Cc3ccccc3C(F)(F)F)n2c1	34	-	-	-	-	-	-
Cc1cccc(-c2nnc(SCC(=O)Nc3ccc(-c4nc5ccc(C)cc5s4)cc3)n2Cc2ccco2)c1	41	-	-	-	-	-	-
COC(=O)C1=C(C)NC(=S)NC1c1ccc(-c2cccc(Cl)c2)o1 (stereo not given)	-	-	-	-	-	-	.
Cc1cc(C)c2c(=O)n(CC(=O)N3CCC(N4CCCCC4)CC3)sc2n1	78.4	-	-	-	-	-	-
CCOC(=O)[C@@]12CN(C(=O)OC(C)(C)C)CC=C1N(Cc1ccc(OC)cc1)C(=O)[C@H]2CC(=O)NCCCN1CCCC1=O	-	-	-	-	-	-	.
COc1ccccc1/C=C/C(=O)Oc1cccc2cccnc12	-	-	-	-	-	-	.
Cc1oc(-c2ccccc2)cc1C(=O)NC(Cc1c[nH]c2ccccc12)C(=O)O (stereo not given)	30.2	-	-	-	-	-	-
CN(C)CC(=O)N[C@@H]1C[C@@H]2O[C@@H](CO)CC[C@@H]2O[C@@H]1CCc1ccc(C2=CCCCC2)cc1	-	-	-	-	-	-	.
NS(=O)(=O)c1ccc(NC(=S)NCc2ccco2)cc1	26.9	-	-	-	-	-	-
CCc1cc2c(=O)n(Cc3ccco3)c(SCc3c(C)noc3C)nc2s1	52.7	-	-	-	-	-	-
COC(=O)[C@]12CCCCC=C1N(Cc1ccc(OC)cc1)C(=O)[C@@H]2CC(=O)N1CCSCC1	-	-	-	-	-	-	.
Cc1ccc(CNS(=O)(=O)c2cc(F)ccc2CN2C(=O)c3cccnc3C2=O)o1	25	-	-	-	-	-	-

Bioassay records deposited in PubChem by The Scripps Research Institute Molecular Screening Center.
